Measurements taken from article PMC6851786 (Journal of Clinical Pharmacology, 2019).
Entries after “also recorded” stand apart in the source; their conditions may differ. Like-named read-outs stand apart in the source and are kept apart here.

Assays:
[1] = across the 0.5- to 3.5-mg dose range; cited from earlier work
[2] = Part 2: effect of CYP3A inhibitor itraconazole on avadomide PK; assay type: in vivo, human (healthy adult subjects); details: for Tmax / Vd/F / half-life / AUC(0-inf) / AUC(0-t) / Cmax: human, plasma
Method in brief: (§1)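 Open-label, nonrandomized, single-sequence crossover in healthy adults, each subject serving as own control. Plasma for test compound was taken predose and at 0.5, 1, 2, 3, 4, 6, 8, 12, 24, 48 and 72 h postdose and assayed by validated LC-MS/MS (LLOQ 1 ng/mL; range 1–400 ng/mL). Parameters came from noncompartmental analysis, including apparent volume. The ANOVA used ln AUC0-t, AUC0-inf and Cmax, with treatment fixed and subject random. Combination/alone geometric mean ratios are given with 90% CI.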

[3] = cited from earlier work
[4] = Part 4: effect of CYP3A4 inducer rifampin on avadomide PK; assay type: in vivo, human (healthy adult subjects); details: for Tmax / Vd/F / half-life / AUC(0-inf) / AUC(0-t) / Cmax: human, plasma; for AUC(0-inf): AUC0-inf; for AUC(0-inf) / AUC(0-t) / Cmax: Geometric LS Means; for AUC(0-t): AUC0-t
Method in brief: as §1

Safety assessment = assay type: in vivo, human (healthy adult subjects)
[5] = Part 3: effect of CYP1A2 inhibitor fluvoxamine on avadomide PK; assay type: in vivo, human (healthy adult subjects); details: for Tmax / Vd/F / half-life / AUC(0-inf) / AUC(0-t) / Cmax: human, plasma; for AUC(0-inf): AUC0-inf; for AUC(0-inf) / AUC(0-t) / Cmax: Geometric LS Means; for AUC(0-t): AUC0-t
Method in brief: as §1

CYP3A4/5 and CYP1A2 = details: human liver microsomes; ref data on file; cited from earlier work
[6] = cited from earlier work; remark: listed apart in the source
[7] = with the CYP1A2 inhibitor fluvoxamine; cited from earlier work
[8] = cited from earlier work; remark: listed apart in the source
CYP1A2 = details: healthy subjects; cited from earlier work
[9] = avadomide + itraconazole/avadomide
[10] = avadomide + rifampin /avadomide
[11] = oral, 3 mg, avadomide alone, Part 4, N 19, ANOVA
[12] = oral, avadomide + rifampin, N 18, ANOVA
[13] = Part 2, following avadomide alone
[14] = Part 2, following avadomide plus itraconazole
[15] = Part 3, following avadomide alone
[16] = Part 3, following avadomide plus fluvoxamine
[17] = Part 4, following avadomide plus rifampin
[18] = avadomide + fluvoxamine/avadomide
[19] = fluvoxamine coadministration versus alone
[20] = oral, 3 mg, avadomide alone, Part 3, N 18, ANOVA
[21] = oral, avadomide + fluvoxamine, N 18, ANOVA
[22] = Part 3, following fluvoxamine alone
[23] = with the CYP3A4 inducer carbamazepine
[24] = with the CYP3A inhibitor ketoconazole
[25] = Part 4, following rifampin alone

For `Cc1nc2cccc(N)c2c(=O)n1C1CCC(=O)NC1=O` (centres unmarked) [Avadomide], the “plasma exposure versus dose” value [1] is listed as “increased in a dose‐dependent manner”, the “geometric mean ratio of AUC0-t to AUC0-inf” value (“geometric mean ratio” for short) ([2]; avadomide 3 mg alone and with itraconazole, 72-hour sampling) is listed as “greater than 90%” and the “AUC0-t, Ratio of Geometric LS Means” value [2, 9] is listed as 100.54%. For the same compound, the “Cmax, Ratio of Geometric LS Means” value [2, 9] was about 93.64%, the Tmax ([2]; oral) was 1 h and the Vd/F ([2]; oral) was 53.8 L. The half-life ([2]; oral) was 8.79 h, the AUC(0-inf) ([2]; oral, 3 mg) was 708 ng·h/mL and the AUC(0-t) ([2]; oral, 3 mg) was 675 ng·h/mL. It also gave a Cmax ([2]; oral, 3 mg) of 70.8 ng/mL, an AUC(0-inf) ([2]; po, 3 mg) of 708 ng·h/mL and an AUC(0-t) ([2]; po, 3 mg) of 675 ng·h/mL. It also gave a Cmax ([2]; po, 3 mg) of 70.8 ng/mL, a Tmax ([2]; po, 3 mg) of 1 h and a Vd/F ([2]; po, 3 mg) of 54.7 L. The half-life ([2]; po, 3 mg) was 8.94 h, the “plasma avadomide t½ (without CYP inhibition)” value ([3]; healthy subjects) was about 8 h and the Tmax ([3]; single oral dose 3 to 15 mg, healthy adult subjects) was “approximately 1 hour”. For the same compound, the tolerability ([3]; single oral doses of up to 15 mg, healthy subjects) was “well tolerated”, the “geometric mean ratio” value ([4]; avadomide 3 mg alone and with rifampin, 72-hour sampling) was “greater than 90%” and the “AUC0-inf, Ratio of Geometric LS Means” value [4, 10] was 62.83%. For the same compound, the “AUC0-t, Ratio of Geometric LS Means” value [4, 10] was 62.34%, the “Cmax, Ratio of Geometric LS Means” value [4, 10] was 88.17% and the Tmax ([4]; oral) was 0.53 h. For the same compound, the Vd/F ([4]; oral) was 57.3 L, the half-life ([4]; oral) was 6.08 h and the AUC(0-inf) [4, 11] was 733 ng·h/mL. The AUC(0-t) [4, 11] was 687 ng·h/mL, the Cmax [4, 11] was 74.8 ng/mL and the AUC(0-inf) [4, 12] was 460 ng·h/mL. For the same compound, the AUC(0-t) [4, 12] was 428 ng·h/mL, the Cmax [4, 12] was 65.9 ng/mL and the Tmax ([4]; po, 3 mg) was 0.55 h. The Vd/F ([4]; po, 3 mg) was 55 L, the half-life ([4]; po, 3 mg) was 9.29 h and the “number of TEAEs reported” value (Safety assessment; [13]) was 2 TEAEs. For the same compound, the “subjects reporting TEAEs” value (Safety assessment; [13]) was 10.5%, the “number of TEAEs reported” value (Safety assessment; [14]) was 2 TEAEs and the “subjects reporting TEAEs” value (Safety assessment; [14]) was 10.5%. The “moderate TEAE of vomiting, considered related to the IP” value (Safety assessment; [15]) was 1 subject, the “number of TEAEs reported” value (Safety assessment; [15]) was 7 TEAEs and the “subjects reporting TEAEs” value (Safety assessment; [15]) was 15.8%. For the same compound, the “number of TEAEs reported” value (Safety assessment; [16]) was 9 TEAEs, the “subjects reporting TEAEs” value (Safety assessment; [16]) was 38.9% and the “subjects reporting TEAEs” value (Safety assessment; Part 4, after avadomide alone) was “No subjects reported TEAEs”. For the same compound, the “number of TEAEs reported” value (Safety assessment; [17]) was 1 TEAE, the “subjects reporting TEAEs” value (Safety assessment; [17]) was 5.6% and the tolerability (Safety assessment; single oral dose of 3 mg alone or coadministered with fluvoxamine, itraconazole, or rifampin) was “well tolerated”. The “geometric mean ratio” value ([5]; avadomide 3 mg alone and with fluvoxamine, 72-hour sampling) was “greater than 90%”, the “AUC0-inf, Ratio of Geometric LS Means” value [5, 18] was 154.81% and the “AUC0-t, Ratio of Geometric LS Means” value [5, 18] was 160.35%. The “Cmax, Ratio of Geometric LS Means” value [5, 18] was 107.59%, the “decrease of apparent clearance” value [5, 19] was 34% and the “prolongation of avadomide t½” value [5, 19] was 50%. It also gave a Tmax ([5]; oral) of 0.79 h, a Vd/F ([5]; oral) of 54.3 L and a half-life ([5]; oral) of 13.7 h. For the same compound, the AUC(0-inf) [5, 20] was 709 ng·h/mL, the AUC(0-t) [5, 20] was 667 ng·h/mL and the Cmax ([5]; oral, 3 mg, avadomide alone, Part 3, N 19, ANOVA) was 70.2 ng/mL. The AUC(0-inf) [5, 21] was 1100 ng·h/mL, the AUC(0-t) [5, 21] was 1070 ng·h/mL and the Cmax [5, 21] was 75.6 ng/mL. For the same compound, the Tmax ([5]; po, 3 mg) was 0.5 h, the Vd/F ([5]; po, 3 mg) was 55.2 L and the half-life ([5]; po, 3 mg) was 9.16 h. The “enzymes involved in oxidative metabolism” value (CYP3A4/5 and CYP1A2) was “major enzymes involved in the oxidative metabolism; also recorded: major isozymes involved in oxidative metabolism; also recorded: metabolized mainly by CYP3A and CYP1A2 in vitro”.
For `COCCCC/C(=N\OCCN)c1ccc(C(F)(F)F)cc1` [fluvoxamine, reference compound], the “number of TEAEs reported” value (Safety assessment; [22]) was 11 TEAEs and the “subjects reporting TEAEs” value (Safety assessment; [22]) was 31.6%.
With `CCC(C)n1ncn(-c2ccc(N3CCN(c4ccc(OCC5COC(Cn6cncn6)(c6ccc(Cl)cc6Cl)O5)cc4)CC3)cc2)c1=O` (centres unmarked) [itraconazole, reference compound] the “subjects reporting TEAEs” value (Safety assessment; Part 2, after itraconazole alone) was “No subjects reported TEAEs”.
For `Nc1cccc2c1C(=O)N(C1CCC(=O)NC1=O)C2=O` (centres unmarked) [pomalidomide], the metabolism and elimination [6] is given as “primarily metabolized by CYP1A2 and CYP3A, with a low fraction excreted in urine as unchanged drug”, the “AUC, % of that when administered alone” value [7] is given as 225.1% and the “Cmax, % of that when administered alone” value [7] is given as 123.7%. For the same compound, the “AUC, % of that when administered alone” value [8, 23] was 79.7%, the “Cmax, % of that when administered alone” value [8, 23] was 75.0% and the “AUC, % of that when administered alone” value [8, 24] was 118.8%. For the same compound, the “Cmax, % of that when administered alone” value [8, 24] was 107.3%.
In the case of `CO[C@H]1/C=C/O[C@@]2(C)Oc3c(C)c(O)c4c(O)c(c(/C=N/N5CCN(C)CC5)c(O)c4c3C2=O)NC(=O)/C(C)=C\C=C\[C@H](C)[C@H](O)[C@@H](C)[C@@H](O)[C@@H](C)[C@H](OC(C)=O)[C@@H]1C` [rifampin, reference compound], the “increase in conversion of caffeine to paraxanthine mediated by CYP1A2” value (CYP1A2) is given as 15%, the “number of TEAEs reported” value (Safety assessment; [25]) is given as 5 TEAEs and the “subjects reporting TEAEs” value (Safety assessment; [25]) is given as 22.2%.
